According to ChEMBL document CHEMBL4043093, “2-Oxo-3, 4-dihydropyrimido[4, 5-d]pyrimidinyl derivatives as new irreversible pan fibroblast growth factor receptor (FGFR) inhibitors” (Eur J Med Chem, 2017):

How the values were obtained:
[1] = target: Serine/threonine-protein kinase PAK 2 (Homo sapiens) (UniProt Q13177); test: Inhibition of wild-type human partial length PAK2 (P151 to R525 residues) expressed in Escherichia coli BL21 assessed as residual activity at 1000 nM after 30 mins by Kinomescan method relative to control
Chain of Serine/threonine-protein kinase PAK 2 (Homo sapiens) (Q13177 whole entry, the tested form may be a part): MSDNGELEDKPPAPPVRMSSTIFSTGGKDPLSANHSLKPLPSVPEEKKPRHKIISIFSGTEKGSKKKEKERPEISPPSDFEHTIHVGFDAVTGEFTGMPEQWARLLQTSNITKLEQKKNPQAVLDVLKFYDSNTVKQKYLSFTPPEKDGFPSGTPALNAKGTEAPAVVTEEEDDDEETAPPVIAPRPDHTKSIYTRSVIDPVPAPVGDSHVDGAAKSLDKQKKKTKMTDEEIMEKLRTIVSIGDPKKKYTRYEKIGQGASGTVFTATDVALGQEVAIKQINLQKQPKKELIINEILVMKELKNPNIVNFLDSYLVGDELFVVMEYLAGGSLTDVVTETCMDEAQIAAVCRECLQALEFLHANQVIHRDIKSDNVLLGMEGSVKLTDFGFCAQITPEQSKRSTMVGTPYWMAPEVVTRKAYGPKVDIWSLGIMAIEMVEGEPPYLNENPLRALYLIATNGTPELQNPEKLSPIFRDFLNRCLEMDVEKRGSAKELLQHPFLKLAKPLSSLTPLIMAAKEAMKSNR

[2] = target: Death-associated protein kinase 2 (Homo sapiens) (UniProt Q9UIK4); test: Inhibition of wild-type human full length DAPK2 (M1 to S370 residues) expressed in Escherichia coli BL21 assessed as residual activity at 1000 nM after 30 mins by Kinomescan method relative to control
How it was run: (§1)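 Single-concentration screen at 1 µM across a 456-kinase KINOMEscan panel. The read-out is Percent Control for each kinase.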

[3] = target: Serine/threonine-protein kinase NIM1 (Homo sapiens) (UniProt Q8IY84); test: Inhibition of wild-type human partial length NIM1 (Q44 to N355 residues) expressed in HEK293 cells assessed as residual activity at 1000 nM after 30 mins by Kinomescan method relative to control; assay type: cell-based
[4] = target: AP2-associated protein kinase 1 (Homo sapiens) (UniProt Q2M2I8); test: Inhibition of human wild-type AAK1 (G25 to L333 residues) expressed in Escherichia coli BL21 assessed as residual activity at 1000 nM after 30 mins by Kinomescan method relative to control
How it was run: (§2)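 Single-point screen at a fixed 1 µM, run within a 456-kinase DiscoveRx KINOMEscan panel. Each kinase's read-out is Percent Control, i.e. signal relative to a control without compound. Hits were scored by a Percent Control < 35 cut-off, and an S(35) selectivity score was calculated across the non-mutant kinases.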

[5] = target: Mitogen-activated protein kinase kinase kinase kinase 5 (Homo sapiens) (UniProt Q9Y4K4); test: Inhibition of wild-type human partial length MAP4K5 (M1 to P297 residues) expressed in Escherichia coli BL21 assessed as residual activity at 1000 nM after 30 mins by Kinomescan method relative to control
[6] = target: Testis-specific serine/threonine-protein kinase 3 (Homo sapiens) (UniProt Q96PN8); test: Inhibition of wild-type human full length TSSK3 (M1 to T268 residues) expressed in HEK293 cells assessed as residual activity at 1000 nM after 30 mins by Kinomescan method relative to control; assay type: cell-based
[7] = target: Cyclin-dependent kinase-like 2 (Homo sapiens) (UniProt Q92772); test: Inhibition of wild-type human partial length CDKL2 (M1 to D327 residues) expressed in Escherichia coli BL21 assessed as residual activity at 1000 nM after 30 mins by Kinomescan method relative to control
Chain of Cyclin-dependent kinase-like 2 (Homo sapiens) (Q92772 whole entry, the tested form may be a part): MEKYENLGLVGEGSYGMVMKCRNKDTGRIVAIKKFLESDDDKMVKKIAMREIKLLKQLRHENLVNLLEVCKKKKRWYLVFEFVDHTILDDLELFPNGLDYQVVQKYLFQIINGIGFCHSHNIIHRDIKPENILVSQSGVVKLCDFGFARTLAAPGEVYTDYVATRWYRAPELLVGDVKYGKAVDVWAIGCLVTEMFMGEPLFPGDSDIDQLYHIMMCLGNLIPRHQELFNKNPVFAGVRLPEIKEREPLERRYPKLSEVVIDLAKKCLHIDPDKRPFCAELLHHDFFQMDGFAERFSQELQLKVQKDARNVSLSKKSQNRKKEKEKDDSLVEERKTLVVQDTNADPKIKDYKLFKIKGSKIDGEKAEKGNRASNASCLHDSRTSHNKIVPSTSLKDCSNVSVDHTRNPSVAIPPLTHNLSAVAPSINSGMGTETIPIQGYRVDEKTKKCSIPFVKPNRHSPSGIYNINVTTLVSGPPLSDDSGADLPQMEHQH

[8] = target: NUAK family SNF1-like kinase 2 (Homo sapiens) (UniProt Q9H093); test: Inhibition of wild-type human partial length SNARK (P22 to A333 residues) expressed in HEK293 cells assessed as residual activity at 1000 nM after 30 mins by Kinomescan method relative to control; assay type: cell-based
[9] = target: Tyrosine-protein kinase receptor TYRO3 (Homo sapiens) (UniProt Q06418); test: Inhibition of wild-type human partial length TYRO3 (S497 to T814 residues) expressed in Escherichia coli BL21 assessed as residual activity at 1000 nM after 30 mins by Kinomescan method relative to control
[10] = target: Dual specificity tyrosine-phosphorylation-regulated kinase 1A (Homo sapiens) (UniProt Q13627); test: Inhibition of wild-type human partial length DYRK1A (H129 to S509 residues) expressed in HEK293 cells assessed as residual activity at 1000 nM after 30 mins by Kinomescan method relative to control; assay type: cell-based
[11] = target: Serine/threonine-protein kinase BRSK2 (Homo sapiens) (UniProt Q8IWQ3); test: Inhibition of wild-type human full length BRSK2 (M1 to L674 residues) expressed in Escherichia coli BL21 assessed as residual activity at 1000 nM after 30 mins by Kinomescan method relative to control; how it was run: as §2
Chain of Serine/threonine-protein kinase BRSK2 (Homo sapiens) (Q8IWQ3 whole entry, the tested form may be a part): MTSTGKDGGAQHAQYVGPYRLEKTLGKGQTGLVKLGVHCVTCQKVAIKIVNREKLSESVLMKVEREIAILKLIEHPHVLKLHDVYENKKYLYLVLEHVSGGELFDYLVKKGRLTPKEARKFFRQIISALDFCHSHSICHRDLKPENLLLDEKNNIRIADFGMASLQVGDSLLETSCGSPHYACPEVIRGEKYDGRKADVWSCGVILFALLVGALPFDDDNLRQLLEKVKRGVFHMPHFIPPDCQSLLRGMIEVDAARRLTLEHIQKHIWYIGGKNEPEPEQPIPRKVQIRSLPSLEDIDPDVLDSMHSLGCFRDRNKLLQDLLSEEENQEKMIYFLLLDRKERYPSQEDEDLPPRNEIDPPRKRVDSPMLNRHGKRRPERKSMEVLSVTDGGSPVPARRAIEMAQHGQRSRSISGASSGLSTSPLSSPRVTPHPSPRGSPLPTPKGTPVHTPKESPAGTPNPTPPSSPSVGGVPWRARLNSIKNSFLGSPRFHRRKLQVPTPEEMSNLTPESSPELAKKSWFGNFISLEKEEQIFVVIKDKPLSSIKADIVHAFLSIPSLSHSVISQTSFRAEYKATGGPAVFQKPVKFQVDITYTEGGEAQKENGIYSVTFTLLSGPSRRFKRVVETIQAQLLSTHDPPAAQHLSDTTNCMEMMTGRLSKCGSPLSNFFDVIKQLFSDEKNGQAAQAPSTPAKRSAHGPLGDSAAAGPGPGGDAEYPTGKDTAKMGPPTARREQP

[12] = target: Fibroblast growth factor receptor 4 (Homo sapiens, UniProt P22455); test: Inhibition of human recombinant His-tagged FGFR4 cytoplasmic domain ([…] residues) expressed in baculovirus using Tyr-4 peptide after 1 hr by FRET-based Z'-Lyte assay
Chain of Fibroblast growth factor receptor 4 (P22455 whole entry, the tested form may be a part): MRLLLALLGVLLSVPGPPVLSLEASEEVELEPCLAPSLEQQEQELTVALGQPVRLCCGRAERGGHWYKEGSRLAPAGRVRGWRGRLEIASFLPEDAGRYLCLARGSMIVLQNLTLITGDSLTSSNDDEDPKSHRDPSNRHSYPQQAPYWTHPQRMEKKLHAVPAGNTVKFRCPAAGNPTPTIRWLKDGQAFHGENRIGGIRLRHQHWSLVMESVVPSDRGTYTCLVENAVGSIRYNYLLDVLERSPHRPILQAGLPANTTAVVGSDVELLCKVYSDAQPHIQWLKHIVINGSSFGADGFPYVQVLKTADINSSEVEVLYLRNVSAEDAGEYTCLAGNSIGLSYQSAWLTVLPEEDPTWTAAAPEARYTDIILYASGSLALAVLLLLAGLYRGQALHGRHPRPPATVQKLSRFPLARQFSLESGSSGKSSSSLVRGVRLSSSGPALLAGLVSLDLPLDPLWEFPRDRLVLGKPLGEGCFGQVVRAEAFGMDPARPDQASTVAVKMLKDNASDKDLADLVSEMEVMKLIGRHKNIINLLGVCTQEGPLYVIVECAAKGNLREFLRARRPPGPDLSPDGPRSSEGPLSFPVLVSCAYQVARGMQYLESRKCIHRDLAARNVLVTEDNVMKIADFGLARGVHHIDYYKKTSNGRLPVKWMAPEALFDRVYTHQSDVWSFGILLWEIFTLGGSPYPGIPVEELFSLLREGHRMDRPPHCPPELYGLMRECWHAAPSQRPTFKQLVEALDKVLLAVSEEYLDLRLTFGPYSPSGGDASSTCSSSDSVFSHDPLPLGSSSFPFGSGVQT

[13] = target: Ephrin type-B receptor 4 (Homo sapiens) (UniProt P54760); test: Inhibition of wild-type human partial length EPHB4 (H585 to G892 residues) expressed in Escherichia coli BL21 assessed as residual activity at 1000 nM after 30 mins by Kinomescan method relative to control
[14] = target: Cyclin-dependent kinase 7 (Homo sapiens) (UniProt P50613); test: Inhibition of wild-type human full length CDK7 (M1 to L344 residues) expressed in HEK293 cells assessed as residual activity at 1000 nM after 30 mins by Kinomescan method relative to control; assay type: cell-based; how it was run: as §2
Chain of Cyclin-dependent kinase 7 (Homo sapiens) (P50613 whole entry, the tested form may be a part): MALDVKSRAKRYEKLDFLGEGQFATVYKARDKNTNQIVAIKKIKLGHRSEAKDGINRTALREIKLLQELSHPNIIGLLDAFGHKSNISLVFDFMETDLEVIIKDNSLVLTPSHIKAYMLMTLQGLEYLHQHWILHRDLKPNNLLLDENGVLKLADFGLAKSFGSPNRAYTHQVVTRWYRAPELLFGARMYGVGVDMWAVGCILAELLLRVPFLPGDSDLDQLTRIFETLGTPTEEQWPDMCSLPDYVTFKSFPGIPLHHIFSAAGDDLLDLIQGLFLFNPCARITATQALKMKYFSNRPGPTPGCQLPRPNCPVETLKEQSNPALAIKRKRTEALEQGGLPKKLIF

[15] = target: Calcium/calmodulin-dependent protein kinase type 1 (Homo sapiens) (UniProt Q14012); test: Inhibition of wild-type human full length CAMK1 (M1 to L370 residues) expressed in Escherichia coli BL21 assessed as residual activity at 1000 nM after 30 mins by Kinomescan method relative to control; how it was run: as §2
[16] = target: Fibroblast growth factor receptor 3 (Homo sapiens, UniProt P22607); test: Inhibition of human recombinant His-tagged FGFR3 cytoplasmic domain (399 to 806 residues) expressed in baculovirus using Tyr-4 peptide after 1 hr by FRET-based Z'-Lyte assay
[17] = target: Ephrin type-A receptor 8 (Homo sapiens) (UniProt P29322); test: Inhibition of wild-type human partial length EPHA8 (Q608 to C920 residues) expressed in Escherichia coli BL21 assessed as residual activity at 1000 nM after 30 mins by Kinomescan method relative to control
[18] = target: Activin receptor type-1 (Homo sapiens) (UniProt Q04771); test: Inhibition of wild-type human ACVR1 (C188 to C509 residues) expressed in Escherichia coli BL21 assessed as residual activity at 1000 nM after 30 mins by Kinomescan method relative to control; how it was run: as §2
Chain of Activin receptor type-1 (Homo sapiens) (Q04771 whole entry, the tested form may be a part): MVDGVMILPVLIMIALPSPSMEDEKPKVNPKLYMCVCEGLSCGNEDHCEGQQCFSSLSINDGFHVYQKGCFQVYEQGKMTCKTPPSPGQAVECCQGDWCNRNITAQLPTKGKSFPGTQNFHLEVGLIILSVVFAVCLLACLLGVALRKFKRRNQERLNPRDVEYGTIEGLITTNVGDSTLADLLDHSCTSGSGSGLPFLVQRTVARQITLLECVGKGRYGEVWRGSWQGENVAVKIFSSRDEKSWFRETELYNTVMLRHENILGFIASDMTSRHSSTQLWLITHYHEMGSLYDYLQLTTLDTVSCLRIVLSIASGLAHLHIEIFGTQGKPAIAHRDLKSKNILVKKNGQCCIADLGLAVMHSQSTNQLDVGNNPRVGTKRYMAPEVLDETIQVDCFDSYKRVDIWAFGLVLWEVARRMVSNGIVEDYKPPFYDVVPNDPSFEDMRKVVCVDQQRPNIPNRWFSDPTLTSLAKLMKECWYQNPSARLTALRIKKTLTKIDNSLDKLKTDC

[19] = target: Ephrin type-A receptor 4 (Homo sapiens) (UniProt P54764); test: Inhibition of wild-type human partial length EPHA4 (T601 to R897 residues) expressed in Escherichia coli BL21 assessed as residual activity at 1000 nM after 30 mins by Kinomescan method relative to control
[20] = target: MAP kinase-interacting serine/threonine-protein kinase 1 (Homo sapiens) (UniProt Q9BUB5); test: Inhibition of wild-type human full length MKNK1 (M1 to L424 residues) expressed in HEK293 cells assessed as residual activity at 1000 nM after 30 mins by Kinomescan method relative to control; assay type: cell-based; how it was run: as §1
Chain of MAP kinase-interacting serine/threonine-protein kinase 1 (Homo sapiens) (Q9BUB5 whole entry, looked up, the tested form may be a part): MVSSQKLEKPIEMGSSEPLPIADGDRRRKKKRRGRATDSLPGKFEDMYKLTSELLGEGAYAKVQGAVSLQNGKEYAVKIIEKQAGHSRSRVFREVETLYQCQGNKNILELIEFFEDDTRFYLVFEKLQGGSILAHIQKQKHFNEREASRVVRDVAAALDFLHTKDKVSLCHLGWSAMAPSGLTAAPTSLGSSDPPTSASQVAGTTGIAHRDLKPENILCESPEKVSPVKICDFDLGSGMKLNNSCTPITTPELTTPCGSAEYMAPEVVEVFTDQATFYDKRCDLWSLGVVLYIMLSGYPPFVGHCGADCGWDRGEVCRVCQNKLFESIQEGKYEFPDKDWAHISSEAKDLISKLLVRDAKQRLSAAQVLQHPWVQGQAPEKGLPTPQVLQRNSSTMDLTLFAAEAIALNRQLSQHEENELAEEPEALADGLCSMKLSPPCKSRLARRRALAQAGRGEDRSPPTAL

[21] = target: Atypical kinase COQ8A, mitochondrial (Homo sapiens) (UniProt Q8NI60); test: Inhibition of wild-type human […] ADCK3 (M280 to Q647 residues) expressed in Escherichia coli BL21 assessed as residual activity at 1000 nM after 30 mins by Kinomescan method relative to control; how it was run: as §2
Chain of Atypical kinase COQ8A, mitochondrial (Homo sapiens) (Q8NI60 163-647 limits assumed): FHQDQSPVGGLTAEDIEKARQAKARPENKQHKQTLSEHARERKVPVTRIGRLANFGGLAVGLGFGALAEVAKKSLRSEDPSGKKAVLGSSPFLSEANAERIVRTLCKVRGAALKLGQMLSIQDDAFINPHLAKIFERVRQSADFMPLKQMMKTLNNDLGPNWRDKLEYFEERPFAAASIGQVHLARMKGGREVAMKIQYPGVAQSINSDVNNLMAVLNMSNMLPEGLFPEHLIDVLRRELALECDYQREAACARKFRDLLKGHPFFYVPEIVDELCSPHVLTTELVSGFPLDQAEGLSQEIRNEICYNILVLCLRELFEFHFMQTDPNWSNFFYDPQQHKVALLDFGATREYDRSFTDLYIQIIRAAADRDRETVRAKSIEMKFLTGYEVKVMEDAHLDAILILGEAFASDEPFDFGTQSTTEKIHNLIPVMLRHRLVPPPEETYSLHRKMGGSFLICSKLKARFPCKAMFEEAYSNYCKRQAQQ

[22] = target: 5'-AMP-activated protein kinase catalytic subunit alpha-2 (Homo sapiens) (UniProt P54646); test: Inhibition of wild-type human partial length AMPK alpha2 (M1 to E306 residues) expressed in Escherichia coli BL21 assessed as residual activity at 1000 nM after 30 mins by Kinomescan method relative to control
Chain of 5'-AMP-activated protein kinase catalytic subunit alpha-2 (Homo sapiens) (P54646 whole entry, looked up, the tested form may be a part): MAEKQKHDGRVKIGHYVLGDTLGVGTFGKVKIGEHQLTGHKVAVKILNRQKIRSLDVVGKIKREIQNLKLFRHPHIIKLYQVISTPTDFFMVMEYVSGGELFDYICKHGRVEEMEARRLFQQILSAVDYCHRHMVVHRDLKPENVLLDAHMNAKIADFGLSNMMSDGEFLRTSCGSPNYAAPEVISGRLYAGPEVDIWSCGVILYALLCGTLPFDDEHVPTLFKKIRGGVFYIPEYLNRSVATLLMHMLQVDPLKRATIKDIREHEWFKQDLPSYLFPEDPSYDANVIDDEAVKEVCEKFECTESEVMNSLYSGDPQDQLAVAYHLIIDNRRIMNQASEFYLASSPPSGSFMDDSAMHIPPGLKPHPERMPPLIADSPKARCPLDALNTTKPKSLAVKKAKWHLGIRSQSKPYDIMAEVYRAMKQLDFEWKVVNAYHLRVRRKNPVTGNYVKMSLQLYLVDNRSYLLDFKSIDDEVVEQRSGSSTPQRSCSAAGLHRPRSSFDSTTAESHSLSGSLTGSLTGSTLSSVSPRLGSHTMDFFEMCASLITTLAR

`COc1cc(OC)c(Cl)c(N2Cc3cnc(Nc4ccc(F)cc4)nc3N(C3CCN(C(=O)/C=C/CN(C)C)CC3)C2=O)c1Cl` was tested, and the Activity [1] was 100%, the Activity [2] was 100% and the Activity [3] was 100%. It also gave an Activity [4] of 100%, an Activity [5] of 82% and an Activity [6] of 100%. For the same molecule, the Activity [7] was 96%, the Activity [8] was 89% and the Activity [9] was 57%. The Activity [10] was 98%, the Activity [11] was 99% and the IC50 [12] was 78.1 nM. It also gave an Activity [13] of 100%, an Activity [14] of 100% and an Activity [15] of 100%. For the same molecule, the IC50 [16] was 5.07 nM, the Activity [17] was 100% and the Activity [18] was 100%. The Activity [19] was 100%, the Activity [20] was 88% and the Activity [21] was 100%. The Activity [22] was 89%.
